From ChEMBL document CHEMBL1151234, “Chemistry of renieramycins. Part 5. Structure elucidation of renieramycin-type derivatives O, Q, R, and S from thai marine sponge Xestospongia species pretreated with potassium cyanide” (J Nat Prod, 2004) come the findings set out here.

One may read the IC50 as the midpoint of a concentration-inhibition curve. A lower IC50 goes with greater potency in that assay.

For one experiment, the system named is HCT-116. In words: Cytotoxicity against human HCT116 cells after 4 days. It is filed as functional, cell-based. The following applies: HCT-116, 96 h. In a few lines: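 Single-cell suspension of HCT116 cells seeded at 2 × 10^3 cells/well onto serially diluted test compounds, cultured 4 days. Growth read with a cell counting kit. IC50 taken as the concentration giving 50% growth inhibition versus untreated control.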

In the next experiment the test system is QG-56. In words: Cytotoxicity against human QG56 cells after 4 days. In kind it is functional, cell-based. To be noted: QG-56, 96 h.

Take `C/C=C(/C)C(=O)OC[C@H]1C2=C(C[C@H]3[C@H]4C5=C(C(=O)C(C)=C(OC)C5=O)[C@H](OC)[C@@H]([C@H](C#N)N13)N4C)C(=O)C(C)=C(OC)C2=O` [RENIERAMYCIN R]: the IC50 in the experiment on HCT-116 came to 23 nM; with QG-56 it was 29 nM.
For `C/C=C(/C)C(=O)OC[C@H]1C2=C(C[C@H]3[C@H]4c5c(O)c(OC)c(C)c(O)c5C(=O)[C@@H]([C@H](C#N)N13)N4C)C(=O)C(C)=C(OC)C2=O` [RENIERAMYCIN Q], the IC50 in the experiment with HCT-116 came to 59 nM; with QG-56, 71 nM.
In the case of `C/C=C(/C)C(=O)OC[C@H]1C2=C(C[C@H]3[C@H]4C5=C(C[C@@H]([C@H](C#N)N13)N4C)C(=O)C(C)=C(OC)C5=O)C(=O)C(C)=C(O)C2=O` [RENIERAMYCIN S], the IC50 in the experiment on HCT-116 came out at 15 nM; with QG-56, 26 nM.
In the case of `C/C=C(/C)C(=O)OC[C@H]1C2=C(C[C@H]3[C@H]4C5=C(C(=O)C(C)=C(OC)C5=O)[C@H](OC(C)=O)[C@@H]([C@H](C#N)N13)N4C)C(=O)C(C)=C(OC)C2=O`, the IC50 in the experiment with HCT-116 came to 120 nM; in the experiment with QG-56 it was 300 nM.
In the case of `C/C=C(/C)C(=O)OC[C@H]1c2c(c(OC(C)=O)c(C)c(OC)c2OC(C)=O)C[C@H]2[C@H]3c4c(c(OC(C)=O)c(C)c(OC)c4OC(C)=O)C[C@@H]([C@H](C#N)N12)N3C`, the IC50 was found to be 3 nM with HCT-116 and 7.9 nM in the experiment with QG-56.
Take `C/C=C(/C)C(=O)OC[C@H]1c2c(c(OC(C)=O)c(C)c(OC)c2OC(C)=O)C[C@H]2[C@H]3C4=C(C[C@@H]([C@H](C#N)N12)N3C)C(=O)C(C)=C(OC)C4=O`: the IC50 with HCT-116 stood at 1.9 nM; with QG-56 it was 3.9 nM.
For `C/C=C(/C)C(=O)OC[C@H]1C2=C(C[C@H]3[C@H]4c5c(OC(C)=O)c(OC)c(C)c(OC(C)=O)c5[C@H](OC(C)=O)[C@@H]([C@H](C#N)N13)N4C)C(=O)C(C)=C(OC)C2=O`, the IC50 in the experiment with HCT-116 is 630 nM; with QG-56, 1600 nM.
